Reference: ChEMBL document CHEMBL4513216, “Probing the Open Global Health Chemical Diversity Library for Multistage-Active Starting Points for Next-Generation Antimalarials” (ACS Infect Dis, 2020)

test: Toxicity liver stage against HepG2, at 10uM; format: cell-based; set-up: test concentration 10 uM, cell line HepG2-A16-CD81EGFP; settings: human, HepG2-A16-CD81EGFP cells; read-out: INHIBITION
Outline: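 Uninfected HepG2-A16-CD81EGFP cells, 3 × 10^3 per well, 1536-well, plated on prespotted compound at 10 μM final, parasite-free screening media added to match infected plates; puromycin 10 μM positive, DMSO 0.5% negative; run in parallel with 48 h PbLuc assay at 37 °C, 5% CO2; viability by CellTiter-Glo luminescence, normalized to controls.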

Compound	cytotoxicity at 10 µM [%]
CCCc1cc(C(=O)N[C@H](C)[C@@H](O)c2ccc(O)cc2)n(C)n1	1.48
O=C(c1cc(Cl)c(Br)[nH]1)N1CCN(Cc2ccco2)CC1	-55.7
Cc1ccccc1C(=O)CN1C(=O)c2ccccc2CS1(=O)=O	-10.1
Cc1nc(CN2CCCC(Cn3cc(CCO)nn3)C2)c2ccccn12 (stereo not given)	3.28
O=S(=O)(NCCC(O)c1ccoc1)c1ccc(Cl)s1 (stereo not given)	-0.847
Cc1noc(C)c1C(C)NC(=O)N1CCC(NC(=O)c2ccsc2)CC1 (stereo not given)	7.07
CCSCC(C)NCc1nc(-c2cccnc2)no1 (stereo not given)	-7.66
CN1CCN(C(=O)C2CC=CC2)c2ccccc21	14.9
CNC(=O)CN1C(=O)CCC12CCCN(Cc1ccccn1)C2 (stereo not given)	4.5
COc1cc(CNC(=O)COC2CCCC2)ccc1O	-7.2
CCOc1ccc(CN(C)C(=O)NC(C)c2nncn2C)cc1 (stereo not given)	8.62
Cn1nc2c(c1NC(=O)c1ccc(C3CCCN3C3CCC3)s1)CCC2 (stereo not given)	-5.08
Cc1cccnc1CC(C)N(C)C(=O)c1cccs1 (stereo not given)	-1.02
CCc1cc(N(C)CCC(O)c2ccccc2)n2nccc2n1 (stereo not given)	-1.14
Cc1ccc(CN(C)Cc2nc3ccc(F)cc3[nH]2)cn1	-5.16
O=C(NCc1noc(C2CCCO2)n1)c1cn2ccsc2n1 (stereo not given)	-3.77
CC(C)(C)CN1CCCC2(CCN(C(=O)c3ccc(O)nc3)C2)C1 (stereo not given)	-0.937
CS(=O)(=O)N1CCN(Cc2cccs2)CC(C(N)=O)C1 (stereo not given)	18
Cn1cc2c(n1)C(CNCc1ccco1)OCC2 (stereo not given)	-1.54
COCCN1CCc2ncc(CNc3cc(N(C)C)ncn3)n2CC1	-1.95
COc1ccc(CNC(=O)N2CCOCC2C2CC2)cc1C (stereo not given)	10.4
CNc1ncc(CN(C)C(=O)c2cccc(-n3cnnc3)c2)cn1	1.5

Compound	cytotoxicity at 10 µM [%]
O=C(c1cocn1)N1C[C@@H]2CN(Cc3ccco3)CCO[C@@H]2C1	5.24
CN(C)C(=O)[C@H]1CCS(=O)(=O)[C@@H]2CN(c3ncccn3)C[C@H]12	-103
CC1CCN(S(=O)(=O)N2CCc3sccc3C2)CC1	-30.8
Cc1ccnc(C2(C)CCCN2C(=O)c2cnccn2)n1 (stereo not given)	-34
COc1cc(CNC2CCCN(c3cccnn3)C2)cc2c1OCO2 (stereo not given)	-2.22
CCCNC(=O)NC(=O)CNC(C)(C)c1ccc2c(c1)OCCO2	-14.7
CNc1cc(C)nc(C2CN(Cc3ccc(C)nc3)CCO2)c1 (stereo not given)	-2.29
CN(C)c1ccc(C(=O)N2CCCC2c2noc(C3CC3)n2)nn1 (stereo not given)	-8.36
CC(C)Cn1ccnc1CNC(=O)NC(C)(C)c1nccs1	-5.66
CCOc1cc(-c2cc(=O)n3c(n2)CCCCC3)ccc1O	1.32
O=C(NC1CCC1)[C@H]1C[C@H]2NCCO[C@@H]2C1	-131
CCc1ccc(CN2C[C@@H]3OCCN(c4ccnc(N(C)C)n4)[C@@H]3C2)o1	61.8
CCC(=O)NCc1cc(Br)c(OC)c(OC)c1	-0.0582
CS(=O)(=O)N[C@H]1CN(CCOCc2ccccc2)C[C@@H]1C1CC1	-1.1
O=C(CC1CC1)NCc1cc(=O)n2c(n1)CN(Cc1ccoc1)CCC2	-20.6
Cc1nc(CN2CCN(CCCc3nc4ccccc4o3)CC2)no1	9.13
CSCc1cc(F)ccc1CNC(=O)N1CCC[C@@H]1CO	4.8
COc1cccc(C(=O)N2CCN(Cc3nc(C(C)C)no3)CC2)c1	-18.7
O=C(c1cc(-c2ccn(CC3CC3)n2)n2ccccc12)N1CCCO1	5.07
CN(CCOc1ccc(F)cc1)S(=O)(=O)N1CCOCC1	7.71
O=C(CC1=CSC2=NCCCN12)N1CCCCC1c1cccc(F)c1 (stereo not given)	-160
COc1c(CNC(c2nccn2C)C(C)C)c(C)nn1C (stereo not given)	-7.46

Compound	cytotoxicity at 10 µM [%]
CCCn1cc(NC2CCSCC2)cn1	-1.88
CC(C)C(=O)N1CCCC(c2cncc(Oc3cccnc3)n2)C1 (stereo not given)	-2.83
O=C(CC1CC1)N1CCC2(CC1)CN(CCn1cccn1)C(=O)CO2	1.75
Cc1nc(C(C)C)sc1C(=O)N(C)Cc1cnn(C)c1	6.45
CC(C)c1noc(C2CCN(C(=O)c3cccs3)CC2)n1	1.51
COc1ccccc1CN1CCC2(CC1)CC(Oc1ccccn1)CO2 (stereo not given)	-1.96
Cn1cccc1C(=O)N1C[C@H]2CN(Cc3cccc(F)c3)C[C@H]2C1	-1.1
O=C(NCC(F)F)c1ccc(S(=O)(=O)N2CCCC(O)C2)cc1 (stereo not given)	1.29
CCc1nnc(CN(CC)C(=O)C2CC(=O)N(CC)C2)o1 (stereo not given)	1.97
Cc1ccc2[nH]c(CN3CC[C@@H](N4CCN(C)CC4)[C@H](O)C3)c(C)c2c1	-7.34
Cc1csc(-c2cccc(NC(=O)NCC(C)(C)C(N)=O)c2)n1	-4.25
COc1cc(C(=O)NC(C)C)nc2c(C)cc(F)cc12	2.43
CN(C)c1ccc(C(=O)NCC2(O)CCOCC2)cc1	-3.34
Cc1nc(CN2Cc3nccn3CC(CN3CCCC3)C2)cs1 (stereo not given)	2.43
COCCC(=O)N1CCC(c2nc(O)cc(-c3ccncc3)n2)C1 (stereo not given)	-25
Cc1n[nH]c(C)c1CCc1ccc(S(C)(=O)=O)cc1	6.29
CC(C)CC(=O)N1CC[C@H]2C[C@H](c3nccs3)O[C@@H]2C1	-0.966
CCOCC1CN(CCN2CCCCC2)Cc2cnn(C)c21 (stereo not given)	-99.9
O=C(O)c1ccc2[nH]cc(CN3CCOCC3)c2c1	-9.48
O=C(C1CC(=O)N(c2ccccc2)C1)N1CCC2(CC1)OCCO2 (stereo not given)	1.87
Cc1noc(C(C)C)c1C(=O)NCCCN1CCCCCC1=O	1.91
O=C(Nc1ccccc1Cl)N1CCN(CC2CC2)[C@@H]2CS(=O)(=O)C[C@@H]21	2.72

Compound	cytotoxicity at 10 µM [%]
CC(=O)N1CCCN(C(=O)NCc2ccccn2)CC1	-7.37
COc1cc(C(=O)NCC2CCCO2)nc2c(C)cc(F)cc12 (stereo not given)	1.79
O=C(Cn1cccc1)NCC1CCN(Cc2cc3ccccc3[nH]2)C1 (stereo not given)	12.6
Clc1ccc(OCCNCCn2cccn2)cc1	-14.4
O=C(Nc1ccc(F)cc1)N1CCC2(CCC(=O)N(C3CC3)C2)CC1	5.54
Cc1ncsc1CCC(=O)NC1CCN(Cc2cccs2)CC1	-3.09
Cc1cc(F)ccc1N1CCC(N2C[C@@H](C)[C@@](C)(O)C2)CC1	8.79
Cc1cc(C)n(CC2CCCCN2CCC(=O)Nc2cc(C)on2)n1 (stereo not given)	-1.03
O=C1NCCCC1NC(=O)C1(c2cccc(Cl)c2)CCC1 (stereo not given)	-2.09
COCC(=O)N[C@H](C(=O)NC(C)c1cc(C)ccc1C)C(C)C (stereo not given in full)	0.341
O=C1NCC2(CCCN(Cc3ccc(F)cc3)C2)Oc2ccccc21 (stereo not given)	-12.8
COCCN1C[C@@H]2[C@@H](OC)CCN(Cc3ccncc3)[C@@H]2C1	5.16
COc1ncc(CN2CC[C@@](C)(O)[C@H](Oc3cccc(F)c3)C2)cn1	1.68
O=C(c1ccc2nccn2c1)N1CCCC1c1noc(C2CC2)n1 (stereo not given)	-4.68
COc1cccc(CN(C)Cc2[nH]c3ccccc3c2C)c1O	3.38
CC(C)Oc1cc(N2CC[C@H](CO)[C@@H](O)C2)nc(N)n1	2.41
O=C(NCCCN1CCOCC1)c1ccc(-c2ccccc2)[nH]c1=O	-2.48
Cc1noc(C)c1CNC(=O)N1CCC(OCC2CC2)CC1	-11
Cc1ccc(C(=O)O)c(N2Cc3cnc(C(C)(C)C)nc3C2)n1	5.67
O=C(c1ccc(O)cn1)N1CCOC(Cc2cccc(C(F)(F)F)c2)C1 (stereo not given)	5.08
CC1(c2[nH]ncc2C(N)=O)CCN(c2ncccn2)CC1	0.462
CC(=O)N1C[C@H](NS(=O)(=O)c2cccc(Cl)c2)[C@@H](C(C)C)C1	7.82

Compound	cytotoxicity at 10 µM [%]
COC1CCN(C(=O)Cc2csc(-c3ncccn3)n2)CC1	-12.6
Cc1cnn(CC2CCCCN2C(=O)c2ccc3[nH]cnc3c2)c1 (stereo not given)	-9.75
CC(NC1(CNC(=O)Cn2cccn2)CCOCC1)c1ccccc1 (stereo not given)	-3.07
C[C@@H]1C[C@H]2CN(Cc3nccs3)C[C@H]2O1	-1.22
Cc1nccc([C@H]2C[C@@H]3CCN(S(=O)(=O)C4CC4)C[C@H]3O2)n1	-2.3
COCC(=O)N1CCN(C(C)C(=O)NC(C)C)CC1 (stereo not given)	1.06
COc1ccnc(N2CCC3(CC2)[C@H](O)C[C@@H]3OCCN(C)C)n1	1.03
Cc1ncc2c(n1)CN(C(C(N)=O)c1ccc(F)cc1)CC2 (stereo not given)	-1.01
CN(Cc1cnn(C)c1)C(=O)CCc1ccc2c(c1)OCO2	-2.59
O=C(NCc1csc(Br)c1)N1CCC(O)CC1	-11.8
Cc1ccc(CN2C[C@H](N(C)Cc3cncnc3)[C@H]3OCCC[C@H]32)o1	-149
CCN(Cc1ccco1)C(C)c1nc(C(C)(C)C)no1 (stereo not given)	0.623
Cc1nc(C)n(CC2CCCN(CCc3ccccn3)C2)n1 (stereo not given)	-1.59
CC1c2ncc(COCc3ccccn3)n2CCN1C1CCCC1 (stereo not given)	12.8
Cc1cc(C)c(C(=O)N(C)CCN(C)C(=O)OC(C)(C)C)[nH]1	3.87
COc1cc(N2C[C@@H]3COC[C@]3(COc3ncccc3F)C2)ncn1	-67.5
O=C(COc1ccc(Cl)cc1)N1CCOCC1c1ncon1 (stereo not given)	-21
O=C(CN1C(=O)CCCc2sccc21)NC1CCc2nccn2C1 (stereo not given)	9.29
CS(=O)(=O)CCNC(=O)Nc1ccc(Cl)cc1-n1cccc1	48.2
COCc1noc(C2(c3cccc(Cl)c3)CCOCC2)n1	-2.93
Cc1cc(CNC(=O)NCc2cccs2)no1	-1.87
CCn1ccnc1CN1CCN(CC(O)c2ccc(OC)cc2)CC1 (stereo not given)	-15.1
